In paper PMC5766731 (Clinical Pharmacokinetics, 2017):
Read-outs that look alike come from different tables or passages of the source.

Key:
[1] = Part I single ascending-dose pharmacokinetics; type: in vivo, human; conditions: for t max / AUCt / AUC∞ / C max / CL/F_obs / V z/F_obs / t ½ / λz: part I, fasted; for t max: mean (range) per footnote; for AUCt / AUC∞ / C max / CL/F_obs / V z/F_obs / t ½ / λz: mean ± SD
[2] = Part III sex and food effect pharmacokinetics; type: in vivo, human; conditions: for AUCt / AUC∞ / C max / CL/F_obs / HL_Lambda_z (terminal half-life) / V z/F_obs / λz: part III, single oral 150 mg, n = 10, mean ± SD
Method in brief: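 Open-label crossover at a single 150 mg oral dose, with at least 14 days washout and an overnight fast of at least 10 h before each dose. Period I: 12 subjects (6 men, 6 women), fasted. Period II: 10 subjects (5 men, 5 women) given a high-fat, roughly 800–1000 calorie breakfast 30 min pre-dose. Drug measured in diluted blood by LC-MS/MS (2–5000 ng/mL). Food effect tested by two-sided t test, α = 0.05.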

[3] = Part I urinary recovery of ZYAN1; type: in vivo, human; conditions: for Amount recovered [mean ± SD] / Percentage recovered [mean ± SD]: urine, part I
Method in brief: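 Urine collected pre-dose and over 0–12, 12–24, 24–36 and 36–48 h: after the single dose (10–300 mg, part I) or after each alternate-day dose on Days 1, 3 and 5 (part II). Total volume recorded; 5 mL aliquots stored at –80 ± 10 °C. Acetonitrile precipitation and LC-MS/MS with analog internal standard, urine calibration 2–5000 ng/mL, LLOQ 2 ng/mL. Amount and percentage of dose recovered calculated.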

[4] = rats, oral route; cited from earlier work
[5] = system: serum erythropoietin (EPO), hemoglobin, hematocrit, reticulocyte count; test: Part I pharmacodynamics; type: in vivo, human; conditions: for mean serum EPO C max: placebo 9.6 mIU/L
Method in brief: (§1)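 Serum EPO, hemoglobin, hematocrit and reticulocyte count were measured in blood taken before and after oral dosing. Regimens: part I single fasted doses 10–300 mg vs placebo; part II 100–300 mg on Days 1, 3, 5 vs placebo; part III single 150 mg, fasted vs fed, men and women. EPO expressed baseline-corrected. Post-dose vs baseline compared by paired two-sided t test, α = 0.05.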

[6] = Part II safety assessment; type: in vivo, human
Method in brief: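 Safety monitored under ICH-GCP in each part (single 10–300 mg; alternate-day 100–300 mg; 150 mg fasted/fed crossover). Assessments: adverse events coded with MedDRA version 18.0, clinical examinations, frequent vital signs, 12-lead ECGs, clinical laboratory tests, and continuous ECG for 24 h post-dose in parts I and II. Post-dose vs baseline compared by paired two-sided t test, α = 0.05.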

[7] = system: serum erythropoietin (EPO), hemoglobin, hematocrit, reticulocyte count; test: Part III pharmacodynamics; type: in vivo, human; conditions: single 150 mg
Method in brief: as §1

[8] = cited from earlier work
[9] = mice, oral route; cited from earlier work
PHD enzyme = conditions: read-out: concentration of drug producing 50% inhibition [IC50]; HepG2 cells, HIF stabilization; cited from earlier work

## O=C(O)CNC(=O)c1c(O)c2ccccc2n(OCC2CC2)c1=O [ZYAN1]
[1]; 30-fold single dose range, slight deviation at higher doses
  dose proportionality of C max and AUC: almost dose-proportional increase
[1]; across single doses 10-300 mg
  V d, range: 28 to 47 L
  apparent oral CL, range: 2 to 2.9 L/h
[1]; single oral dose 10 mg
  t max: 2.50 (1.50–3.00) h
  AUCt: 3597.269 ± 549.116 ng·h/mL
  AUC∞: 3659.531 ± 551.508 ng·h/mL
  C max: 566.467 ± 163.031 ng/mL
  CL/F_obs: 2784.592 ± 417.679 mL/h
  V z/F_obs: 27,683.707 ± 4805.113 mL
  t ½: 6.976 ± 1.390 h
  λz: 0.102 ± 0.019 h⁻¹
[1]; single oral dose 25 mg
  t max: 1.25 (1.00–2.50) h
  AUCt: 9177.789 ± 2359.163 ng·h/mL
  AUC∞: 9269.839 ± 2396.986 ng·h/mL
  C max: 1634.500 ± 299.429 ng/mL
  CL/F_obs: 2870.759 ± 817.646 mL/h
  V z/F_obs: 27,950.696 ± 5329.29 mL
  t ½: 6.917 ± 0.923 h
  λz: 0.102 ± 0.016 h⁻¹
[1]; single oral dose 50 mg
  t max: 2.25 (1.00–5.00) h
  AUCt: 24,518.328 ± 5125.235 h·ng/mL
  AUC∞: 24,847.379 ± 5242.290 h·ng/mL
  C max: 2959.333 ± 686.898 ng/mL
  CL/F_obs: 2084.748 ± 417.943 mL/h
  V z/F_obs: 30,578.971 ± 10,323.282 mL
  t ½: 10.434 ± 3.857 h
  λz: 0.074 ± 0.024 h⁻¹
[1]; single oral dose 100 mg
  t max: 2.25 (1.00–5.00) h
  AUCt: 46,844.762 ± 13,259.837 h·ng/mL
  AUC∞: 47,320.651 ± 13,358.696 h·ng/mL
  C max: 6745.000 ± 1958.132 ng/mL
  CL/F_obs: 2271.507 ± 686.413 mL/h
  V z/F_obs: 33,572.508 ± 10,971.959 mL
  t ½: 10.685 ± 3.249 h
  λz: 0.071 ± 0.023 h⁻¹
[1]; single oral dose 150 mg
  t max: 3.00 (2.50–5.00) h
  AUCt: 54,401.071 ± 12,592.181 h·ng/mL
  AUC∞: 54,672.481 ± 12,686.075 h·ng/mL
  C max: 8119.333 ± 1269.627 ng/mL
  CL/F_obs: 2891.042 ± 782.208 mL/h
  V z/F_obs: 46,536.434 ± 9434.457 mL
  t ½: 11.357 ± 1.616 h
  λz: 0.062 ± 0.008 h⁻¹
[1]; single oral dose 200 mg
  t max: 2.25 (1.50–5.00) h
  AUCt: 76,515.016 ± 6992.709 h·ng/mL
  AUC∞: 76,728.333 ± 7061.227 h·ng/mL
  C max: 12,080.667 ± 3430.123 ng/mL
  CL/F_obs: 2625.566 ± 248.239 mL/h
  V z/F_obs: 36,035.031 ± 6400.263 mL
  t ½: 9.502 ± 1.270 h
  λz: 0.074 ± 0.01 h⁻¹
[1]; single oral dose 300 mg
  t max: 2.00 (1.00–5.00) h
  AUCt: 115,898.815 ± 45,549.563 h·ng/mL
  AUC∞: 116,226.587 ± 45,834.174 h·ng/mL
  C max: 17,858.333 ± 2899.189 ng/mL
  CL/F_obs: 2835.924 ± 799.195 mL/h
  V z/F_obs: 38,836.681 ± 12,903.706 mL
  t ½: 9.484 ± 1.325 h
  λz: 0.074 ± 0.011 h⁻¹
[1]; single doses 10-300 mg
  t ½, range: 6.9 to 11.3 h
[1]; single doses 10-300 mg (30-fold range)
  median time to C max (t max): approximately 2.5 h
[2]; fed vs fasting, single 150 mg
  decrease of C max by ingestion of food: 2.39 times
[2]; Fasting
  AUCt: 71,331.577 ± 25,663.234 h·ng/mL
  AUC∞: 71,696.758 ± 25,837.440 h·ng/mL
  C max: 10,352.800 ± 3076.528 ng/mL
  CL/F_obs: 2479.865 ± 1333.719 mL/h
  HL_Lambda_z (terminal half-life): 11.048 ± 3.378 h
  V z/F_obs: 37,927.046 ± 18,082.141 mL
  λz: 0.067 ± 0.015 h⁻¹
[2]; Fed (high-fat breakfast)
  AUCt: 59,005.375 ± 16,846.249 h·ng/mL
  AUC∞: 59,561.279 ± 17,228.977 h·ng/mL
  C max: 4322.000 ± 1317.961 ng/mL
  CL/F_obs: 2801.105 ± 1109.706 mL/h
  HL_Lambda_z (terminal half-life): 11.328 ± 3.691 h
  V z/F_obs: 45,070.176 ± 19,928.748 mL
  λz: 0.066 ± 0.017 h⁻¹
[2]; single 150 mg
  AUC values, fed vs fasting: decreased
  mean C max, male vs female subjects: not statistically significant
  mean t ½, fed vs. fasted: similar
[2]; single 150 mg, small group, qualitative
  exposure, female vs male subjects: female subjects had a higher exposure than males
[3]; healthy subjects
  urinary excretion of intact ZYAN1, average: 36%
[3]; single oral dose 10 mg
  Amount recovered [mean ± SD]: 3.63 ± 1.02 mg
  Percentage recovered [mean ± SD]: 36.270 ± 10.245%
[3]; single oral dose 25 mg
  Amount recovered [mean ± SD]: 9.45 ± 1.76 mg
  Percentage recovered [mean ± SD]: 37.798 ± 7.059%
[3]; single oral dose 50 mg
  Amount recovered [mean ± SD]: 18.99 ± 3.36 mg
  Percentage recovered [mean ± SD]: 37.995 ± 6.718%
[3]; single oral dose 100 mg
  Amount recovered [mean ± SD]: 41.13 ± 12.06 mg
  Percentage recovered [mean ± SD]: 41.130 ± 12.064%
[3]; single oral dose 150 mg
  Amount recovered [mean ± SD]: 56.23 ± 17.26 mg
  Percentage recovered [mean ± SD]: 37.485 ± 11.508%
[3]; single oral dose 200 mg
  Amount recovered [mean ± SD]: 62.83 ± 18.11 mg
  Percentage recovered [mean ± SD]: 31.417 ± 9.056%
[3]; single oral dose 300 mg
  Amount recovered [mean ± SD]: 82.66 ± 39.25 mg
  Percentage recovered [mean ± SD]: 27.555 ± 13.083%
[4]
  tolerated dose, single-dose study: up to 800 mg/kg
[5]; doses up to 150 mg
  EPO response vs placebo: not markedly different from placebo
[5]; single dose 10 mg
  mean serum EPO C max: 6.6 mIU/L
[5]; single dose 300 mg
  mean serum EPO C max: 79.9 mIU/L
[5]; single dose, as early as
  initiation of EPO rise after ZYAN1 administration: 6 h
[5]; single dose, more consistent from 100 mg and above
  hemoglobin increase observed in most of the subjects: > 0.5 gm%
[6]; MAD 150 mg panel
  Adverse events (Test): Headache, dizziness
[6]; MAD 200 mg panel
  Adverse events (Test): Nausea, headache, dizziness, diarrhea, phlebitis
[6]; MAD 300 mg panel
  Adverse events (Test): Supra ventricular extrasystoles, abdominal pain, diarrhea, contusion, back pain, dizziness, headache, nasal congestion, phlebitis
[6]; MSD 100 mg panel (multiple dose)
  Adverse events (Test): Headache, dizziness
[6]; part II (ZYAN1 and placebo subjects)
  severity of treatment-related AEs: all grade 1 in severity, with the exception of dizziness in two subjects, which was classified as grade 2 in severity
[6]; part II, 16 AEs in 11 subjects, placebo 63%
  subjects with AEs possibly related to study treatment: 46%
[7]
  mean serum EPO concentrations, fasted vs fed: no apparent difference
[7]; fasted or fed
  mean serum EPO concentrations, male vs female subjects: no apparent difference
[8]; rats vs normal control rats
  effect of acute and chronic kidney failure models on pharmacokinetics: did not alter the pharmacokinetics
[8]; rats
  increase in the exposure after complete removal of both kidneys: 2 fold
[9]
  tolerated dose, single-dose study: up to 300 mg/kg
PHD enzyme
  IC50: 11.2 µM
